ChEMBL document CHEMBL4765452, “Discovery of (E)-N-(4-methyl-5-(3-(2-(pyridin-2-yl)vinyl)-1H-indazol-6-yl)thiazol-2-yl)-2-(4-methylpiperazin-1-yl)acetamide (IHMT-TRK-284) as a novel orally available type II TRK kinase inhibitor capable of overcoming multiple resistant mutants” (Eur J Med Chem, 2020)

Assays:
BaF3 [1] = assay: Antitumor activity against mouse BAF3 cells harboring TEL fused TRKC allografted in nude mouse assessed as tumor growth inhibition at 80 mg/kg, po administered once daily for 10 days relative to control; format: functional; conditions: 240 h, time 10 day, read-out: TGI
In short: (§1)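 Nu/nu mice given 1 million BaF3 cells (TEL-TRKA, TEL-TRKB, TEL-TRKC, LMNA-TRKA-F589L or LMNA-TRKA-G667S) in DMEM, 1:1 with matrigel, injected subcutaneously into the right flank; oral gavage began at 200–400 mm³, 5 mice per group, compound in 0.5% methylcellulose/0.4% Tween 80 in ddH₂O, 10 days; tumor volume [(W²×L)/2] and body weight recorded daily; TGI versus vehicle.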

[2] = target: T1, High affinity nerve growth factor receptor (Homo sapiens, UniProt P04629); assay: Inhibition of TRKA in human KM-12-LUC cells assessed as reduction in AKT phosphorylation at S473 residue after 2 hrs by Western blot analysis; format: cell-based, KM12-Luc
In short: (§2)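 KM-12-LUC (TPM3-TRKA fused colon cancer cells) grown in RPMI 1640 with 10% FBS and 1% penicillin/streptomycin at 37 °C under 5% CO2. Serially diluted compound added for 2 h. Lysates western blotted for phospho-AKT (T308/S473) and phospho-ERK1/2 (T202/Y204).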
Target sequence in this assay (P04629 whole entry, the tested form may be a part): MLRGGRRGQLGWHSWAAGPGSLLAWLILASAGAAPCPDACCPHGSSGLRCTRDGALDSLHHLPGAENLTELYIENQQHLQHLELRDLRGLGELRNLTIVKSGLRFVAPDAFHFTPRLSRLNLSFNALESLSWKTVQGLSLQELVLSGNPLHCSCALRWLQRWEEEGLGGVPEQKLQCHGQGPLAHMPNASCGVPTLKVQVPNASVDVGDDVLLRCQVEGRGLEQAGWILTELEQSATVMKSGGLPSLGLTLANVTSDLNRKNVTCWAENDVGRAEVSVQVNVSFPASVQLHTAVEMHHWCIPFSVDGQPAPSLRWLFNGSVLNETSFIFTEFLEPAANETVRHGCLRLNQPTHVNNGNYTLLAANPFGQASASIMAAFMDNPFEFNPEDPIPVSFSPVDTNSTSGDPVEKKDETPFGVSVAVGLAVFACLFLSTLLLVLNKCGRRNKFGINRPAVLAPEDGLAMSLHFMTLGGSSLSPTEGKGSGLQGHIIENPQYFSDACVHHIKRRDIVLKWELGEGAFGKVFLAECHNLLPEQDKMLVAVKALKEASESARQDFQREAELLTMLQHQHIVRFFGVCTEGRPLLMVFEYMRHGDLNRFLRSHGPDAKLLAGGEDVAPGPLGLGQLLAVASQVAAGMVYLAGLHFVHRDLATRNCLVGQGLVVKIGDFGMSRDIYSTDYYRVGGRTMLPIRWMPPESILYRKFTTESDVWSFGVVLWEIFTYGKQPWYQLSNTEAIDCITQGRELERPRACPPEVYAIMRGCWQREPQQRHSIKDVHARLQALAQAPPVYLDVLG

[3] = target: T2, Platelet-derived growth factor receptor beta (Homo sapiens, UniProt P09619); assay: Inhibition of human PDGFR beta by Z-LYTE or ADP-Glo assay
T2 sequence (P09619 whole entry): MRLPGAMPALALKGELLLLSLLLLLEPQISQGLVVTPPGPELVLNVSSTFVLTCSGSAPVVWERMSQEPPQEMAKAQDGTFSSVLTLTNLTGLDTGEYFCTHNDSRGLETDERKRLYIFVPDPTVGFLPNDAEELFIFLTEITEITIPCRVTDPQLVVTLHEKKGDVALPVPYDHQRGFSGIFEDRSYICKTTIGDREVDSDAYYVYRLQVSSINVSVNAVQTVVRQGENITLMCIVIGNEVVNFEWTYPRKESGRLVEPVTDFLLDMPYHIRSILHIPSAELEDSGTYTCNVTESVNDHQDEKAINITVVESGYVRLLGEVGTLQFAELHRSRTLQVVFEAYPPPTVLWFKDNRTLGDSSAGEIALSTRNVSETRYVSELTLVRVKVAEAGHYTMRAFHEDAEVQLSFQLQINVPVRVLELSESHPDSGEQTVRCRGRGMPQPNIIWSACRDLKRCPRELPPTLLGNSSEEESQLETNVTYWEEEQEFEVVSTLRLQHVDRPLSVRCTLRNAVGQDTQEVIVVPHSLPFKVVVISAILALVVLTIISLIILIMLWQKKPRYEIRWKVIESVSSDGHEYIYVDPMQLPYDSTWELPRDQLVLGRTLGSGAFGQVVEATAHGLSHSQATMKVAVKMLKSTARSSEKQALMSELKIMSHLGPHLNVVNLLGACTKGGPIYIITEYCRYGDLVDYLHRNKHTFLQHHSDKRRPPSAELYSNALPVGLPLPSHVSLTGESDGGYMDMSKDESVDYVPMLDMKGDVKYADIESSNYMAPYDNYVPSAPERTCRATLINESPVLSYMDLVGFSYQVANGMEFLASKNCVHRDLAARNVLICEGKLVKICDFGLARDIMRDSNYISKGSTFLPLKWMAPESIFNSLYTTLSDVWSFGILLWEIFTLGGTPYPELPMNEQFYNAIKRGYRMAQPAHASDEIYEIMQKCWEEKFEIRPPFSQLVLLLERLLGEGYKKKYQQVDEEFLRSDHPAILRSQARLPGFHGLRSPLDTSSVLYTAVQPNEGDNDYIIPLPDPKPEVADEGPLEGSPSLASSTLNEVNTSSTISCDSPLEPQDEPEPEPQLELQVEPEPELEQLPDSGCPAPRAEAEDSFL
In short: (§3)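 Purified kinase proteins tested biochemically in Z'LYTE or ADP-Glo format.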

[4] = target: T1, High affinity nerve growth factor receptor; assay: Inhibition of TRKA in human KM-12-LUC cells assessed as reduction in ERK1/2 phosphorylation at T202/Y204 residues after 2 hrs by Western blot analysis; format: cell-based, KM12-Luc; in short: as §2
Target sequence in this assay (P04629 whole entry, the tested form may be a part): as the sequence (P04629 whole entry, the tested form may be a part) above

BaF3 [5] = assay: Antitumor activity against mouse BAF3 cells harboring TEL fused TRKC allografted in nude mouse assessed as tumor growth inhibition administered orally once daily for 10 days; format: functional, cell-based; conditions: dose 40-80 mg/kg/day, time 10.0 day; in short: as §1
[6] = target: Mast/stem cell growth factor receptor Kit (Homo sapiens, UniProt P10721); assay: Inhibition of human KIT by Z-LYTE or ADP-Glo assay; in short: as §3
Sequence of Mast/stem cell growth factor receptor Kit (P10721 whole entry): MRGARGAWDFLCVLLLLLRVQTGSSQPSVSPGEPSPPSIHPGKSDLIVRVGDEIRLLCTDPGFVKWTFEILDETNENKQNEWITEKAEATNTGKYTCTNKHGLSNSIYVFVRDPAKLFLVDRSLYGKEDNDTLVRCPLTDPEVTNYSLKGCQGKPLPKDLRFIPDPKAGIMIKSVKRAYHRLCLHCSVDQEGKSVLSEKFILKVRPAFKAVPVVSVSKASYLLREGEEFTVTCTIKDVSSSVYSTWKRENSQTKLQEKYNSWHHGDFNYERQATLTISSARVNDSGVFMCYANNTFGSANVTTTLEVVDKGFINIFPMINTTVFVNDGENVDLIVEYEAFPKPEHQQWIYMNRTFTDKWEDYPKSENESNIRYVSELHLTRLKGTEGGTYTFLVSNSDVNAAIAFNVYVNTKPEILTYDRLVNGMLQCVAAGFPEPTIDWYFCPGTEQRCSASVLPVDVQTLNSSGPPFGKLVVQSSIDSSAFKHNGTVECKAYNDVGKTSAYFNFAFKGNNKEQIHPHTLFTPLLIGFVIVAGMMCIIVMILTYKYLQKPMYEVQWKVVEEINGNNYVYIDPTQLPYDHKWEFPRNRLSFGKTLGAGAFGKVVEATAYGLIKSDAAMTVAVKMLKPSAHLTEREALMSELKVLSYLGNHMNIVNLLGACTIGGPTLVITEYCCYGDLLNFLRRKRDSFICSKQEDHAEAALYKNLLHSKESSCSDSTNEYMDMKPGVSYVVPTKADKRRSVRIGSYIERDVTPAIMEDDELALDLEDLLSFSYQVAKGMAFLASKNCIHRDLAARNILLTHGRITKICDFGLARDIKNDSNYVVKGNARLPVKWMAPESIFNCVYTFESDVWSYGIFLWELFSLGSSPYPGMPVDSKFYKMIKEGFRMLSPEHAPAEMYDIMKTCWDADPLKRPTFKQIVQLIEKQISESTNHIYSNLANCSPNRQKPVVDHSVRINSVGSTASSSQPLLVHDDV

[7] = Antitumor activity against human […] cells xenografted in nude mouse assessed as tumor growth inhibition at 80 mg/kg, po administered once daily for 10 days relative to control; format: functional; conditions: KM12-Luc, 240 h, time 10 day, read-out: TGI
In short: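 Nu/nu mice given 5 million KM-12-LUC cells in DMEM, 1:1 with matrigel, injected subcutaneously into the right flank; oral gavage started at tumor size 150–200 mm³, 5 mice per group, compound in 0.5% methylcellulose/0.4% Tween 80 in ddH₂O; body weight and tumor volume [(W²×L)/2] measured daily; TGI versus vehicle.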

[8] = target: T2, Platelet-derived growth factor receptor beta; assay: Inhibition of TEL fused PDGFRbeta (unknown origin) transfected in mouse BAF3 cells assessed as growth inhibition after 72 hrs by CCK8 assay; format: cell-based
In short: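 TEL-fusion isogenic BaF3 lines were built in-house and grown in RPMI 1640 with 10% FBS and 1% penicillin/streptomycin at 37 °C under 5% CO2. Cells were spun down before use.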

[9] = Tmax in Sprague-Dawley rat at 1 mg/kg, iv; format: ADME, organism-based; conditions: in vivo
In short: (§4)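 Single-dose PK in mice, Sprague Dawley rats and beagle dogs, given i.v. (1 mg/kg) or p.o. (10 mg/kg mice and rats; 5 mg/kg dogs). AUC0-t, T1/2, Tmax and oral bioavailability (F) derived from plasma profiles.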

[10] = Inhibition of LMNA fused TRKA G667S mutant (unknown origin) transfected in mouse BaF3 cells assessed as reduction in phosphorylation at Y490 residue after 2 hrs by Western blot analysis; conditions: Homo sapiens, BaF3, 2 h
BaF3 [11] = assay: Antitumor activity against mouse BAF3 cells harboring TEL fused TRKB allografted in nude mouse assessed as tumor growth inhibition administered orally once daily for 10 days; format: functional, cell-based; conditions: dose 40-80 mg/kg/day, time 10.0 day; in short: as §1
[12] = AUC (0 to t) in Beagle dog at 1 mg/kg, iv; format: ADME, organism-based, Canis lupus familiaris; parameters: dose 1 mg/kg; conditions: in vivo
In short: (§5)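 Intravenous and oral arms were run in parallel in each species (mice, Sprague Dawley rats, beagle dogs). Exposure is reported as AUC0-t in ng/mL·h.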

[13] = Inhibition of LMNA fused TRKA F589L mutant (unknown origin) transfected in mouse BaF3 cells assessed as reduction in phosphorylation at Y490 residue after 2 hrs by Western blot analysis; conditions: Homo sapiens, BaF3, 2 h
BaF3 [14] = assay: Antitumor activity against mouse BAF3 cells harboring LMNA fused TRKA-G667S mutant allografted in nude mouse assessed as tumor growth inhibition at 40 mg/kg, po administered twice daily for 10 days relative to control; format: functional; conditions: 240 h, time 10 day, read-out: TGI; in short: as §1
[15] = Toxicity in mouse xenografted with human […] cells assessed as effect on abnormal behaviour at 40 to 80 mg/kg, po administered once daily for 10 days; format: organism-based; conditions: in vivo, 240 h, dose 40-80 mg/kg/day, time 10 day
In short: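 nu/nu mice were given subcutaneous right-flank implants in 1:1 DMEM/matrigel: 1 million BaF3 fusion cells or 5 million KM-12-LUC cells. Oral gavage started at 150–200 mm3 (xenograft) or 200–400 mm3 (allograft). Dosing used 40 or 80 mg/kg in HKI vehicle (0.5% methylcellulose/0.4% Tween 80 in ddH2O), with 5 mice per group. Body weight was recorded daily and behaviour observed.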

[16] = Half life in mouse at 10 mg/kg, po; format: ADME, organism-based; conditions: in vivo
[17] = Apparent clearance in Sprague-Dawley rat at 10 mg/kg, po; format: ADME, organism-based; conditions: in vivo, read-out: CLz/F (converted)
[18] = Oral bioavailability in Beagle dog at 5 mg/kg; format: ADME, organism-based, Canis lupus familiaris; conditions: in vivo; in short: as §4
[19] = system: High affinity nerve growth factor receptor (Homo sapiens), P04629 [G667C]; assay: Inhibition of LMNA fused TRKA G667C mutant (unknown origin) transfected in mouse BAF3 cells assessed as growth inhibition after 72 hrs by CCK8 assay; format: cell-based
Sequence of High affinity nerve growth factor receptor (Homo sapiens), P04629 [G667C] (P04629 whole entry G667C, looked up, the tested form may be a part): as the sequence (P04629 whole entry, the tested form may be a part) above, with G667C counted along it
In short: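 TEL- or LMNA-fusion isogenic BaF3 lines grown in RPMI 1640 with 10% FBS and 1% penicillin/streptomycin at 37 °C, 5% CO₂; suspension cells collected by spinning at 800 rpm for 4 min before use; growth inhibition scored as GI₅₀.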

BaF3 [20] = assay: Antitumor activity against mouse BAF3 cells harboring TEL fused TRKB allografted in nude mouse assessed as tumor growth inhibition at 40 mg/kg, po administered once daily for 10 days relative to control; format: functional; conditions: 240 h, time 10 day, read-out: TGI; in short: as §1
[21] = AUC (0 to t) in Sprague-Dawley rat at 10 mg/kg, po; format: ADME, organism-based; parameters: dose 10 mg/kg; conditions: in vivo; in short: as §5
[22] = Oral bioavailability in mouse at 10 mg/kg; format: ADME, organism-based; conditions: in vivo; in short: as §4
[23] = target: T1, High affinity nerve growth factor receptor; assay: Inhibition of wild type TEL fused TRKA (unknown origin) transfected in mouse BAF3 cells assessed as growth inhibition after 72 hrs by CCK8 assay; format: cell-based
Target sequence in this assay (P04629 33-796 limits assumed): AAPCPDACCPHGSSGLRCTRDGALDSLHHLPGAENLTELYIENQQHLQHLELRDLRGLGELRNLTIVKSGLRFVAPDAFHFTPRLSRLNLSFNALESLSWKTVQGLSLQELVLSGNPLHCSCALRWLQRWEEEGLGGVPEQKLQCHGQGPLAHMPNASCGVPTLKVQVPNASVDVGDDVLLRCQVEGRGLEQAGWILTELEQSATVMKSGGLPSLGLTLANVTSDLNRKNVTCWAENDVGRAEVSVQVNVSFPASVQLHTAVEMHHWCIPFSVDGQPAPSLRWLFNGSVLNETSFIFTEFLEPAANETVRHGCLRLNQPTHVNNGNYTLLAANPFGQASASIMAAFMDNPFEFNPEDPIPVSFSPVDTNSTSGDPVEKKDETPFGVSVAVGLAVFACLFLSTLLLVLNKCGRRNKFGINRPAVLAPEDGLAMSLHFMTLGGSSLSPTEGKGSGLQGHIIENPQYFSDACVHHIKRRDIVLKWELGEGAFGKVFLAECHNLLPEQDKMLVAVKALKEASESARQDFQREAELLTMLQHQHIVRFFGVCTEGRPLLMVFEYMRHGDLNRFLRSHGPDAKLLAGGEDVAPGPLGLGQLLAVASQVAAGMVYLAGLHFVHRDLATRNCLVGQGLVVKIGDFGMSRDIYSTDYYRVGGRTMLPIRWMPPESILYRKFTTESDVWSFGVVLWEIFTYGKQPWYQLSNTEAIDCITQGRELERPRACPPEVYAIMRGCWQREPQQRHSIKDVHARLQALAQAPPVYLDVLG

[24] = target: BDNF/NT-3 growth factors receptor (Homo sapiens, UniProt Q16620); assay: Inhibition of TEL fused wild type TRKB (unknown origin) transfected in mouse BaF3 cells assessed as reduction in phosphorylation at Y515 residue after 2 hrs by Western blot analysis; format: cell-based
Sequence of BDNF/NT-3 growth factors receptor (Q16620 whole entry, the tested form may be a part): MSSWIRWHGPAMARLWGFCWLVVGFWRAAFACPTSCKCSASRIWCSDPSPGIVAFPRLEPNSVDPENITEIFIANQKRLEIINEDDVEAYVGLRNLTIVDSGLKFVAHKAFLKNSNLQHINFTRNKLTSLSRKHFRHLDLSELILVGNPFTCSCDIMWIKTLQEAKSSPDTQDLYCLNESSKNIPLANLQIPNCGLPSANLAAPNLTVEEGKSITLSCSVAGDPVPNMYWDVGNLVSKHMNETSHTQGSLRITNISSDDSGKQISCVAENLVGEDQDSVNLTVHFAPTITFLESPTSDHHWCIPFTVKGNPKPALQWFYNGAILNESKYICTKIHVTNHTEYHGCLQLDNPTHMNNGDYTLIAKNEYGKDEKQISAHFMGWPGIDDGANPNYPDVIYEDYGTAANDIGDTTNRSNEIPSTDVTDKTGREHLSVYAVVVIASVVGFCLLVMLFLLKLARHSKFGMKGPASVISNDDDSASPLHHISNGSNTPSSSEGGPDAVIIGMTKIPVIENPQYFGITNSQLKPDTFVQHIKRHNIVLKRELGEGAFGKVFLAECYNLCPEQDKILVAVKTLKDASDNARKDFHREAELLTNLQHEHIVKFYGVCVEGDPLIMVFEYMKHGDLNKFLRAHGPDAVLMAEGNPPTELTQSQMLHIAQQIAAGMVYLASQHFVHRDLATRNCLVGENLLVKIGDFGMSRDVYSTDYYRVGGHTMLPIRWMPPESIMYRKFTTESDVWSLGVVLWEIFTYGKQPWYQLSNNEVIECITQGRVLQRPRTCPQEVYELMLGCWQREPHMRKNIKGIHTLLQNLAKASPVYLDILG
In short: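 Isogenic BaF3 lines, made in-house, grown in RPMI 1640 with 10% FBS and 1% penicillin/streptomycin at 37 °C under 5% CO2. Serially diluted compound added for 2 h. Cells collected and lysed, and lysates analysed by western blotting for phospho-TRK. EC50 derived from the blots.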

- EC50 [2]: < 30 nM
- IC50 [3]: 95.7 nM
- EC50 [4]: < 30 nM
- IC50 [6]: 2170 nM
- GI50 [8]: 1.4 nM
- Tmax [9]: 1.8 min
- EC50 [10]: 74 nM
- AUC(0-t) [12]: 323 ng·h/mL
- EC50 [13]: 21 nM
- t1/2 [16]: 3.4 h
- CL/F [17]: 170 mL/min/kg
- bioavailability [18]: 35%
- GI50 [19]: 34 nM
- AUC(0-t) [21]: 952 ng·h/mL
- bioavailability [22]: 20%
- GI50 [23]: 8.5 nM
- EC50 [24]: 69 nM
SMILES: Cc1nc(NC(=O)CN2CCN(C)CC2)sc1-c1ccc2c(/C=C/c3ccccn3)n[nH]c2c1
- inhibition in vivo at 80 mg/kg/day (BaF3 [1]): 57.5%
- Activity (BaF3 [5]): Dose-dependent effect
- inhibition in vivo at 80 mg/kg/day [7]: 94.7%
- Activity (BaF3 [11]): Dose-dependent effect
- inhibition in vivo at 40 mg/kg (BaF3 [14]): 64.9%
- Activity [15]: Non-Toxic
- inhibition in vivo at 40 mg/kg/day (BaF3 [20]): 83.1%
